Data published in ChEMBL document CHEMBL4813987, “Membrane active 7-thiazoxime quinolones as novel DNA binding agents to decrease the genes expression and exert potent anti-methicillin-resistant Staphylococcus aureus activity” (Eur J Med Chem, 2021).
Calls of active or inactive are those of the source. The calls are words filed in the database; no cut-off is given here.

Experiments:
Cell membrane [1] = test: Induction of inner membrane permeabilization in methicillin-resistant Staphylococcus aureus assessed as decrease in fluorescence intensity at 4 times MIC measured by calcein-AM dye based fluorescence analysis
Enterococcus faecalis = test: Antibacterial activity against Enterococcus faecalis assessed as reduction in microbial growth by two fold microdilution method; format: functional
Staphylococcus aureus [2] = test: Antibacterial activity against methicillin-resistant Staphylococcus aureus assessed as reduction in bacterial growth at 20 to 140 ug/ml measured after 16 passages; format: functional, organism-based; settings: dose 20-140 µg/ml
Staphylococcus aureus [3] = test: Antibacterial activity against methicillin-resistant Staphylococcus aureus assessed as reduction in microbial growth by two fold microdilution method; format: functional
Outline: (§1)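 MIC determined by the standard two-fold broth micro-dilution assay, with norfloxacin and ciprofloxacin as reference agents.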

DNA [4] = test: Binding affinity to methicillin-resistant Staphylococcus aureus DNA assessed as maximum absorbance peak at 260 nm by UV spectroscopy; format: nucleic-acid assay
Outline: (§2)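 Genomic DNA isolated from MRSA titrated with the compound. UV absorption spectra recorded in 1.0 cm quartz cells, and the binding constant derived from an equation and plot of the spectral data.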

Klebsiella pneumoniae [5] = test: Synergistic antibacterial activity against Klebsiella pneumonia assessed as fractional inhibitory concentration index in presence of ciprofloxacin; format: functional
Klebsiella pneumoniae [6] = test: Antibacterial activity against Klebsiella pneumonia in presence of ciprofloxacin (reference value: 0.25 ug/ml); format: functional
Escherichia coli [7] = test: Antibacterial activity against Escherichia coli in presence of ciprofloxacin (reference value: 0.25 ug/ml); format: functional
Cell membrane [8] = test: Induction of inner membrane permeabilization in methicillin-resistant Staphylococcus aureus by propidium iodide staining based fluorescence microscopic analysis
Outline: (§3)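 MRSA treated at 1–4 × MIC and stained with propidium iodide and calcein-AM. Fluorescence intensity measured on a spectrofluorimeter. Dual-stain cells imaged by fluorescence microscopy, scoring red (PI) and green (calcein) cells.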

Cell membrane [9] = test: Induction of membrane depolarization in methicillin-resistant Staphylococcus aureus at MIC by DiSC35 dye-based fluorescence assay; settings: TDE = time-dependent effect
Outline: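 Cytoplasmic membrane potential of MRSA probed with the fluorescent dye diSC35. Cells treated at MIC, and fluorescence intensity recorded over time against untreated cells.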

[10] = target: T1, DNA gyrase (Staphylococcus aureus) (UniProt P0A0K8+P20831); test: Binding affinity to DNA gyrase in methicillin-resistant Staphylococcus aureus assessed as decrease in gyrB gene expression after 3 hrs by RT-PCR method
Escherichia coli [11] = test: Antibacterial activity against Escherichia coli ATCC 25922 assessed as reduction in microbial growth by two fold microdilution method; format: functional
Escherichia coli [12] = test: Antibacterial activity against Escherichia coli assessed as reduction in microbial growth by two fold microdilution method; format: functional
Pseudomonas aeruginosa [13] = test: Antibacterial activity against Pseudomonas aeruginosa ATCC 27853 assessed as reduction in microbial growth by two fold microdilution method; format: functional
Staphylococcus aureus [14] = test: Bactericidal activity against methicillin-resistant Staphylococcus aureus assessed as increase in sterilization rate at 2 ug/ml measured at 6 hrs by time kill assay; format: functional, organism-based; settings: dose 2.0 µg/ml
Outline: (§4)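 Time-kill kinetics: MRSA exposed to the compound at several concentrations, with ciprofloxacin as positive control. Sterilization rate followed over time up to 6 h.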

Staphylococcus aureus [15] = test: Antibacterial activity against Staphylococcus aureus ATCC 25923 in presence of ciprofloxacin (reference value: 0.25 ug/ml); format: functional
Outline: (§5)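 MIC of the test compound and of ciprofloxacin determined alone and in combination against each strain. FIC index = (MIC of A combined / MIC of A alone) + (MIC of B combined / MIC of B alone). FIC index ≤0.5 scored synergy, >0.5–2 additivity, >2 antagonism.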

Staphylococcus aureus [16] = test: Bactericidal activity against methicillin-resistant Staphylococcus aureus assessed as increase in sterilization rate at 4 ug/ml measured at 4 hrs by time kill assay; format: functional, organism-based; settings: dose 4.0 µg/ml
Outline: as §4

Erythrocyte = test: Hemolytic activity in human RBC at 16 times MIC incubated for 4 hrs by microscopic analysis; format: ADME, cell-based
Outline: (§6)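 Processed red blood cells incubated with various compound concentrations (multiples of MIC) for 4 h at 37 °C in PBS; 1% Triton X-100 as positive control, PBS blank, saline control; hemolysis rate determined and cell integrity inspected by microscopy.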

DNA [17] = test: Binding affinity to methicillin-resistant Staphylococcus aureus DNA assessed as compound-DNA complex formation by UV spectroscopy; format: nucleic-acid assay
Outline: as §2

Escherichia coli [18] = test: Synergistic antibacterial activity against Escherichia coli assessed as fractional inhibitory concentration index in presence of ciprofloxacin; format: functional
[19] = Hemolytic activity in human RBC at 64 times MIC incubated for 4 hrs by microscopic analysis relative to control; format: ADME, cell-based, Erythrocyte; settings: red blood cells (erythrocytes), read-out: Activity
Outline: as §6

[20] = target: T1, DNA gyrase (Staphylococcus aureus); test: Binding affinity to DNA gyrase in methicillin-resistant Staphylococcus aureus assessed as decrease in mecA gene expression after 3 hrs by RT-PCR method
Klebsiella pneumoniae [21] = test: Antibacterial activity against Klebsiella pneumonia assessed as reduction in microbial growth by two fold microdilution method; format: functional
DNA [22] = test: Competitive binding affinity to methicillin-resistant Staphylococcus aureus DNA assessed as DNA intercalation by DAPI staining based assay; format: nucleic-acid assay
Outline: (§7)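 Competitive displacement on MRSA DNA, recorded by fluorescence in 1.0 cm quartz cells. For the AO–DNA complex, emission at 537 nm followed with increasing compound concentration. For the DAPI–DNA complex, DAPI fluorescence followed with increasing compound concentration.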

DNA [23] = test: Competitive binding affinity to methicillin-resistant Staphylococcus aureus DNA assessed as DNA intercalation by AO staining based assay; format: nucleic-acid assay
Outline: as §7

Staphylococcus aureus [24] = test: Antibacterial activity against methicillin-resistant Staphylococcus aureus in presence of ciprofloxacin (reference value: 0.25 ug/ml); format: functional
Outline: as §5

Staphylococcus aureus [25] = test: Synergistic antibacterial activity against methicillin-resistant Staphylococcus aureus assessed as fractional inhibitory concentration index in presence of ciprofloxacin; format: functional
Outline: as §5

Acinetobacter baumannii = test: Antibacterial activity against Acinetobacter baumannii assessed as reduction in microbial growth by two fold microdilution method; format: functional
Cell membrane [26] = test: Induction of inner membrane disruption in methicillin-resistant Staphylococcus aureus assessed as decrease in green fluorescence intensity at 4 times MIC measured by calcein-AM dye based fluorescence analysis
Outline: as §3

[27] = target: T1, DNA gyrase (Staphylococcus aureus); test: Binding affinity to DNA gyrase in methicillin-resistant Staphylococcus aureus assessed as decrease in femB gene expression after 3 hrs by RT-PCR method
HEK-293T = test: Cytotoxicity against human HEK293T cells assessed as increase in cell survival incubated for 24 hrs by MTT assay relative to control; format: cell-based
Outline: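 LO2 hepatocytes and 293T cells exposed to compound for 24 h; viability by colorimetric MTT proliferation assay, expressed as survival rate versus untreated cells.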

Cell membrane [28] = test: Induction of inner membrane disruption in methicillin-resistant Staphylococcus aureus assessed as increase in red fluorescence intensity at 4 times MIC measured by calcein-AM dye based fluorescence analysis
Outline: as §3

Staphylococcus aureus [29] = test: Additive antibacterial activity against Staphylococcus aureus ATCC 25923 assessed as fractional inhibitory concentration index in presence of ciprofloxacin; format: functional
[30] = Hemolytic activity in human RBC incubated for 4 hrs by microscopic analysis relative to control; format: ADME, cell-based, Erythrocyte; settings: red blood cells (erythrocytes), read-out: Activity
Outline: as §6

Staphylococcus aureus [31] = test: Antibacterial activity against methicillin-resistant Staphylococcus aureus assessed as reduction in bacterial growth at 20 to 140 ug/ml measured after 16 passages in presence of ciprofloxacin; format: functional, organism-based; settings: dose 20-140 µg/ml
Staphylococcus aureus [32] = test: Antibacterial activity against Staphylococcus aureus ATCC 25923 assessed as reduction in microbial growth by two fold microdilution method; format: functional
Staphylococcus aureus [33] = test: Antibacterial activity against Staphylococcus aureus assessed as reduction in microbial growth by two fold microdilution method; format: functional
Outline: as §1

Staphylococcus aureus [34] = test: Antibacterial activity against Staphylococcus aureus ATCC 29213 assessed as reduction in microbial growth by two fold microdilution method; format: functional
DNA [35] = test: Binding affinity to methicillin-resistant Staphylococcus aureus DNA assessed as conformational changes in DNA duplex by UV spectroscopy; format: nucleic-acid assay
Outline: as §2

Pseudomonas aeruginosa [36] = test: Antibacterial activity against Pseudomonas aeruginosa assessed as reduction in microbial growth by two fold microdilution method; format: functional

T1 sequence (P0A0K8 2-644 limits assumed): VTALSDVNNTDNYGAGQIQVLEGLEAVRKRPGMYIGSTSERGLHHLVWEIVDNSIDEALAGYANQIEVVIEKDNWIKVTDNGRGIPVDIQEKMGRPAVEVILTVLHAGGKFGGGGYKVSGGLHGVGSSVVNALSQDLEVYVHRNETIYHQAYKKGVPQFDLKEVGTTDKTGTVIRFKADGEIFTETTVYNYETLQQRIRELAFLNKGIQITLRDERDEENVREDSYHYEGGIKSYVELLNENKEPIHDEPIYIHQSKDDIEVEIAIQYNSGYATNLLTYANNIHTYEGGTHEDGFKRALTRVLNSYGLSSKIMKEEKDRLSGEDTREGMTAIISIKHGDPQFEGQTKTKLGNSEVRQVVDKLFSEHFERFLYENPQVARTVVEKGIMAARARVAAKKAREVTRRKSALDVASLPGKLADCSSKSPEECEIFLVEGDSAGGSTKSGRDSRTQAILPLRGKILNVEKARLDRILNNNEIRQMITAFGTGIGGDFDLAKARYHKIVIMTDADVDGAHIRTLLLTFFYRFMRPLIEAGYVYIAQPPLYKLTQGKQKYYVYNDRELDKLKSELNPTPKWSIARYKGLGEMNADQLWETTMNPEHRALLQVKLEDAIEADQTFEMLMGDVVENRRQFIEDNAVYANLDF
T1 sequence (P20831 whole entry partner): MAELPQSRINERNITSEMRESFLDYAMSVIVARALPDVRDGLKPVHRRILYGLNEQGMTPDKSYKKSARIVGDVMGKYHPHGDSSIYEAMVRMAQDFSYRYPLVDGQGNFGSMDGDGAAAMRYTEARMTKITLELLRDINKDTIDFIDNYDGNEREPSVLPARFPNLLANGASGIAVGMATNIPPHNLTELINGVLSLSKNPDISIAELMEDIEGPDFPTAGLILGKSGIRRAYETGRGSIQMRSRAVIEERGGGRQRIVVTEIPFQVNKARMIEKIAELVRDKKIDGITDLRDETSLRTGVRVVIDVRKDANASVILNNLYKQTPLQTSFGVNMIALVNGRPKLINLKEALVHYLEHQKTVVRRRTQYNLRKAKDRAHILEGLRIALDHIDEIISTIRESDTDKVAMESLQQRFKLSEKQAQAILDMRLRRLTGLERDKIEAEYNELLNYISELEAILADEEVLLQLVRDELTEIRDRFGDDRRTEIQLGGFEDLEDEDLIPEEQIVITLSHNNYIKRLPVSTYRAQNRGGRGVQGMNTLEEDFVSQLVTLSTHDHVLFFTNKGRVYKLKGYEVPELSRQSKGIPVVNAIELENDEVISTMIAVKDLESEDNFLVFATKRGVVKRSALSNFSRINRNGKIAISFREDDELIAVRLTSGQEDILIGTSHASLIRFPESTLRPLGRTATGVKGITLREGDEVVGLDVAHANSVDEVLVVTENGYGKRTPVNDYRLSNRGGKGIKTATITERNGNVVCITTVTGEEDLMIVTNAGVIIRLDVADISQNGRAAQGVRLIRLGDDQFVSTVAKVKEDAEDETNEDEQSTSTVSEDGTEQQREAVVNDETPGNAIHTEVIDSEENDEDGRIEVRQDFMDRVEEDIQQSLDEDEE

Which results are given for `COC(=O)CO/N=C(\CN1CCN(c2cc3c(cc2F)c(=O)c(C(=O)O)cn3C2CC2)CC1)c1nccs1`?
Activity (Cell membrane [1]): Active; MIC (Enterococcus faecalis): 0.25 µg/mL; Activity (Staphylococcus aureus [2]): Active; MIC (Staphylococcus aureus [3]): 0.25 µg/mL; Activity (DNA [4]): Active; FIC (Klebsiella pneumoniae [5]): 0.3125; MIC (Klebsiella pneumoniae [6]): 0.0625 µg/mL; MIC (Escherichia coli [7]): 0.0625 µg/mL; Activity (Cell membrane [8]): Dose-Dependent Effect; Activity (Cell membrane [9]): Tde; Activity [10]: Active; MIC (Escherichia coli [11]): 0.25 µg/mL; MIC (Escherichia coli [12]): 1 µg/mL; MIC (Pseudomonas aeruginosa [13]): 0.25 µg/mL; Activity (Staphylococcus aureus [14]): Active; MIC (Staphylococcus aureus [15]): 0.25 µg/mL; Activity (Staphylococcus aureus [16]): Active; Activity (Erythrocyte): Non-Toxic; Activity (DNA [17]): Active; FIC (Escherichia coli [18]): 0.3125; hemolysis at 4 h, 64 times MIC [19]: < 5%; Activity [20]: inactive; MIC (Klebsiella pneumoniae [21]): 0.25 µg/mL; Activity (DNA [22]): Active; Activity (DNA [23]): Active; MIC (Staphylococcus aureus [24]): 0.125 µg/mL; FIC (Staphylococcus aureus [25]): 0.5; MIC (Acinetobacter baumannii): 0.25 µg/mL; Activity (Cell membrane [26]): Active; Activity [27]: Active; Activity (HEK-293T): > 90%; Activity (Cell membrane [28]): Active; FIC (Staphylococcus aureus [29]): 1.5; hemolysis at 4 h [30]: < 3%; Activity (Staphylococcus aureus [31]): inactive; MIC (Staphylococcus aureus [32]): 0.25 µg/mL; MIC (Staphylococcus aureus [33]): 0.25 µg/mL; MIC (Staphylococcus aureus [34]): 0.25 µg/mL; Activity (DNA [35]): Active; MIC (Pseudomonas aeruginosa [36]): 0.25 µg/mL
